Measured values published in ChEMBL document CHEMBL2169744, “Discovery and optimization of potent and selective imidazopyridine and imidazopyridazine mTOR inhibitors” (Bioorg Med Chem Lett, 2012).
In brackets after ≈: the same amount, converted by molar mass. Activity calls are given as the source filed them. No cut-off for these calls is given here.

Tests used:
[1] = Apparent permeability from apical to basal side of pig LLC-PK1 cells; format: ADME, cell-based, Sus scrofa
[2] = Plasma protein binding in rat at 5 mg/kg, po; format: ADME, organism-based; set-up: dose 5 mg/kg, route oral; conditions: read-out: PPB (converted)
[3] = molecular target: Phosphatidylinositol 4,5-bisphosphate 3-kinase catalytic subunit alpha isoform (Homo sapiens, UniProt P42336); test: Inhibition of PI3Kalpha by AlphaScreen assay
[4] = Drug excretion in po dosed Sprague-Dawley rat urine; format: ADME, organism-based; conditions: in vivo
[5] = test system: Rattus norvegicus; test: Drug metabolism in po dosed Sprague-Dawley rat assessed as pyrazole glucuronide derivative; format: ADME, organism-based; conditions: in vivo
[6] = Inhibition of mTORC1-mediated pS6 Ser240/244-phosphorylation in human U87MG cells; format: cell-based, U-87MG ATCC; conditions: U-87 MG
In short: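 Cell assay in U87MG cells measuring phosphorylation of the mTOR substrate S6 (S240/244), n ≥ 2.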

[7] = Efflux ratio of apparent permeability from basal to apical to apical to basal side of pig LLC-PK1 cells; format: ADME, cell-based, Sus scrofa
[8] = Volume of distribution at steady state in rat at 0.5 mg/kg, iv; format: ADME, organism-based; set-up: dose 0.5 mg/kg, route intravenous; conditions: in vivo, read-out: Vdss
[9] = organism: Mus musculus; test: animal or person; conditions: Liver, 6 h
[10] = test system: Mus musculus; test: Inhibition of mTORC2 in po dosed mouse assessed as inhibition of HGF-induced AKT Ser473-phosphorylation in liver tissue at 100 mg/kg, po measured at >8 hrs; format: functional, organism-based; set-up: dose 100 mg/kg
In short: (§1)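 Time course in mouse liver: single oral dose of 100 mg/kg, sampled at 3, 6, 8 and 24 h. Inhibition of HGF-induced pAKT (S473 and T308) and pS6 in liver tissue measured against vehicle controls.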

[11] = test system: Mus musculus; test: Toxicity in mouse assessed adverse effects at 60 mg/kg, po administered QD for 7 days relative to vehicle-treated control; format: organism-based; set-up: dose 60 mg/kg, route oral; conditions: in vivo, 168 h
In short: (§2)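 Seven-day tolerability study in mice, n = 5 per group. Oral dosing QD at 60 or 100 mg/kg. Body weight monitored; animals with average weight loss >20% removed from study.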

[12] = test system: Mus musculus; test: Inhibition of PI3Kalpha in po dosed mouse assessed as inhibition of HGF-induced AKT Thr308-phosphorylation in liver tissue after 6 hrs; format: functional, organism-based
In short: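 Single oral dose to mice of vehicle (50% PEG400, 1% Pluronic F68, pH 2.2 with MSA) or compound at 10, 30 or 100 mg/kg, n = 3 per dose. HGF-stimulated liver taken at 6 h; pAKT (S473, T308) and pS6RP measured in lysate by MSD assay. Plasma drug levels measured. Factorial ANOVA versus vehicle, then Dunnett's test.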

[13] = Clearance in rat at 0.5 mg/kg, iv; format: ADME, organism-based; set-up: dose 0.5 mg/kg, route intravenous; conditions: in vivo
[14] = Inhibition of mTORC1-mediated 4EBP1-phosphorylation in human U87 cells; format: cell-based, U-87MG ATCC; conditions: Homo sapiens, U-87 MG; read-out: IC50
[15] = Clearance in rat liver microsomes; format: ADME, Microsome; conditions: read-out: CLH
[16] = AUC in rat at 0.5 mg/kg, iv; format: ADME, organism-based, Plasma; set-up: dose 0.5 mg/kg, route intravenous; conditions: plasma
[17] = organism: Mus musculus; test: animal or person; conditions: Liver, 6 h; remark: listed apart in the source
[18] = test system: Rattus norvegicus; test: Drug metabolism in po dosed Sprague-Dawley rat assessed as imidazopyridine oxidation; format: ADME, organism-based; conditions: in vivo
[19] = Solubility of the compound in simulated intestinal fluid; format: physicochemical
[20] = Solubility of the compound in phosphate buffered saline; format: physicochemical
[21] = Half life in rat at 0.5 mg/kg, iv; format: ADME, organism-based; set-up: dose 0.5 mg/kg, route intravenous; conditions: in vivo
[22] = test system: Rattus norvegicus; test: Drug metabolism in po dosed Sprague-Dawley rat assessed as triazine amine glucuronide derivative; format: ADME, organism-based; conditions: in vivo
[23] = test system: Mus musculus; test: Inhibition of PI3Kalpha in po dosed mouse assessed as inhibition of HGF-induced AKT Thr308-phosphorylation in liver tissue at 100 mg/kg, po measured at 24 hrs; format: functional, organism-based; set-up: dose 100 mg/kg; in short: as §1
[24] = Antitumor activity against human U87MG cells xenografted in mouse assessed as tumor growth inhibition at 60 mg/kg, po administered QD for 2 weeks relative to vehicle-treated control; format: functional, U-87MG ATCC; conditions: U-87 MG, 336 h, read-out: TGI
In short: (§3)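 Mice bearing established U87-MG tumours dosed orally with vehicle or compound at 10, 30 or 60 mg/kg QD or 30 mg/kg BID for 2 weeks. Tumour volume (mm3) tracked, mean ± SE, n = 10. TGI relative to vehicle controls; significance by repeated-measures ANOVA followed by Dunnett's test.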

[25] = Inhibition of mTORC2-mediated AKT Ser473-phosphorylation in human U87 cells; format: cell-based, U-87MG ATCC; conditions: U-87 MG
In short: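 Cell assay in U87 cells measuring pAKT (S473), n ≥ 2.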

[26] = Solubility of the compound in 0.01 N HCl; format: physicochemical; conditions: 0.01 N HCl; read-out: solubility
[27] = Half life in rat at 1 mg/kg, iv; format: ADME, organism-based; set-up: dose 1 mg/kg, route intravenous; conditions: in vivo
[28] = test system: U-87MG ATCC; test: Antitumor activity against human U87MG cells xenografted in po dosed mouse assessed as tumor growth inhibition administered BID for 2 weeks; format: functional, organism-based; in short: as §3
[29] = Clearance in rat at 1 mg/kg, iv; format: ADME, organism-based; set-up: dose 1 mg/kg, route intravenous; conditions: in vivo
[30] = test system: Mus musculus; test: Inhibition of mTORC1 in po dosed mouse assessed as inhibition of HGF-induced pS6-phosphorylation in liver tissue at 100 mg/kg, po measured at 24 hrs; format: functional, organism-based; set-up: dose 100 mg/kg; in short: as §1
[31] = test system: Mus musculus; test: Inhibition of mTORC2 in po dosed mouse assessed as inhibition of HGF-induced AKT Ser473-phosphorylation in liver tissue at 100 mg/kg, po measured at 24 hrs; format: functional, organism-based; set-up: dose 100 mg/kg; in short: as §1
[32] = Oral bioavailability in rat at 5 mg/kg; format: ADME, organism-based; conditions: in vivo
In short: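 Rat oral PK at 5.0 mpk in 1% Tween 80, 2% HPMC, 97% H2O, pH 2.2 (methanesulfonic acid).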

[33] = test system: Mus musculus; test: Inhibition of mTORC1 in po dosed mouse assessed as inhibition of HGF-induced pS6-phosphorylation in liver tissue at 100 mg/kg, po measured at >8 hrs; format: functional, organism-based; set-up: dose 100 mg/kg; in short: as §1
[34] = Oral bioavailability in rat at 1 mg/kg; format: ADME, organism-based; conditions: in vivo
[35] = Clearance in human liver microsomes; format: ADME, Microsome; conditions: read-out: CLH
[36] = Drug excretion in iv dosed Sprague-Dawley rat urine; format: ADME, organism-based; conditions: in vivo
[37] = Apparent permeability from basal to apical side of pig LLC-PK1 cells; format: ADME, cell-based, Sus scrofa
[38] = test system: Mus musculus; test: Toxicity in mouse assessed weight loss at 100 mg/kg, po administered QD for 7 days measured on day 3 relative to vehicle-treated control; format: organism-based; set-up: dose 100 mg/kg, route oral; conditions: in vivo, 168 h; in short: as §2
[39] = molecular target: Phosphatidylinositol 4,5-bisphosphate 3-kinase catalytic subunit beta isoform (Homo sapiens, UniProt P42338); test: Inhibition of PI3Kbeta by AlphaScreen assay
[40] = test system: Mus musculus; test: Inhibition of PI3Kalpha in po dosed mouse assessed as inhibition of HGF-induced AKT Thr308-phosphorylation in liver tissue at 100 mg/kg, po measured at >8 hrs; format: functional, organism-based; set-up: dose 100 mg/kg; in short: as §1
[41] = test system: U-87MG ATCC; test: Antitumor activity against human U87MG cells xenografted in po dosed mouse assessed as tumor growth inhibition administered QD for 2 weeks; format: functional, organism-based; in short: as §3
[42] = Volume of distribution at steady state in rat at 1 mg/kg, iv; format: ADME, organism-based; set-up: dose 1 mg/kg, route intravenous; conditions: in vivo, read-out: Vdss
[43] = Antitumor activity against human U87MG cells xenografted in mouse assessed as tumor growth inhibition at 30 mg/kg, po administered BID for 2 weeks relative to vehicle-treated control; format: functional, U-87MG ATCC; conditions: U-87 MG, 336 h, read-out: TGI; in short: as §3

Sequence of Phosphatidylinositol 4,5-bisphosphate 3-kinase catalytic subunit beta isoform (P42338 whole entry, canonical isoform): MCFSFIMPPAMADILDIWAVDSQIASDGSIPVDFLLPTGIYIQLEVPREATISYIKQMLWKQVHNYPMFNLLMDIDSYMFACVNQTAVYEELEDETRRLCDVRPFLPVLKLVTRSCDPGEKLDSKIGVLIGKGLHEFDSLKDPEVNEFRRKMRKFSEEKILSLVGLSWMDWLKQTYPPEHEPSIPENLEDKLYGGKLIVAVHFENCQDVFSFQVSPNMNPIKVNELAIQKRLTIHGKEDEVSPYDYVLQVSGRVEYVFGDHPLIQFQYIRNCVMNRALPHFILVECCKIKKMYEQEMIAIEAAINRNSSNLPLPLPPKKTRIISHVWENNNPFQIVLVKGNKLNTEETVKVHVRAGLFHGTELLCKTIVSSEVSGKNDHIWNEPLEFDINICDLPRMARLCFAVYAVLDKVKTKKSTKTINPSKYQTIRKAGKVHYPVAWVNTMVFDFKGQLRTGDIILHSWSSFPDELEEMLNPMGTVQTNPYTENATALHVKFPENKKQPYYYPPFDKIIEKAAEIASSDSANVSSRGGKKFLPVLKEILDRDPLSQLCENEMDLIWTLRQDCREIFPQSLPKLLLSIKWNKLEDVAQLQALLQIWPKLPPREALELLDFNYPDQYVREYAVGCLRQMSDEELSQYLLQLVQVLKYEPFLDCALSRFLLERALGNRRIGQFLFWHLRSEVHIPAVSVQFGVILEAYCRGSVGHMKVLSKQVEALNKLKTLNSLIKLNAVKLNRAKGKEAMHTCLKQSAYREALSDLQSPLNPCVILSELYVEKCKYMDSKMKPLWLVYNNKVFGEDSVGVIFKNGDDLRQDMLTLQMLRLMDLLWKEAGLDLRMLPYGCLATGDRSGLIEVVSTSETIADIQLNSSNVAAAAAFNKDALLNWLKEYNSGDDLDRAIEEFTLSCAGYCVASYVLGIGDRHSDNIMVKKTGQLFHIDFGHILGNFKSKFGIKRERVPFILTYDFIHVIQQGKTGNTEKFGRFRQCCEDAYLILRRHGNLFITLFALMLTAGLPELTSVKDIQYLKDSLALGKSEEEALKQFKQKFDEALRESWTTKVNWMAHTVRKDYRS
Sequence of Phosphatidylinositol 4,5-bisphosphate 3-kinase catalytic subunit alpha isoform (P42336 whole entry, canonical isoform): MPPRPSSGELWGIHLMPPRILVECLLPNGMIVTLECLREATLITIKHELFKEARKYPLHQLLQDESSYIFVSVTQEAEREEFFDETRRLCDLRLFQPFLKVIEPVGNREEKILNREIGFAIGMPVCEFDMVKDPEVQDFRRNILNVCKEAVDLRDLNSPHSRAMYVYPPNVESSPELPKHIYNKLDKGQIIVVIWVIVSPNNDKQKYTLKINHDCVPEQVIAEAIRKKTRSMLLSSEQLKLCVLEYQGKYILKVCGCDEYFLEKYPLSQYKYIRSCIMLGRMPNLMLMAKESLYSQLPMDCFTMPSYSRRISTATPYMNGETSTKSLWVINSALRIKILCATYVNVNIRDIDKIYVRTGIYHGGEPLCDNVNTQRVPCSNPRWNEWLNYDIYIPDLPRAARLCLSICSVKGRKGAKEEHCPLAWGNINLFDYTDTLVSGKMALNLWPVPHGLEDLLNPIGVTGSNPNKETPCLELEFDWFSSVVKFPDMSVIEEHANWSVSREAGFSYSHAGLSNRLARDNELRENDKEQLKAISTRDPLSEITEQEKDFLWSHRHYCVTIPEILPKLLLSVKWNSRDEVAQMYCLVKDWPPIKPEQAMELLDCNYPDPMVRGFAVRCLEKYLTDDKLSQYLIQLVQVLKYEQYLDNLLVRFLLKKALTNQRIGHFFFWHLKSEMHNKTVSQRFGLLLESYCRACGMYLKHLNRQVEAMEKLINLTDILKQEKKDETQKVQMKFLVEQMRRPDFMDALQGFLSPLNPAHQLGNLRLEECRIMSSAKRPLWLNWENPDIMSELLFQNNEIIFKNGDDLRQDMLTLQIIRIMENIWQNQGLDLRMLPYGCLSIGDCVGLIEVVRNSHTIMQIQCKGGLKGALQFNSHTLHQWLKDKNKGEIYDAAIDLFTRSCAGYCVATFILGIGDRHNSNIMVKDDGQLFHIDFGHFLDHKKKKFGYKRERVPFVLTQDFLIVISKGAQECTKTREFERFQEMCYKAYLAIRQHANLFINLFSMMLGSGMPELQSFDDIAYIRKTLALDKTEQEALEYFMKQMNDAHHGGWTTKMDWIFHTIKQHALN

Papp A→B [1]: 13.8 ×10⁻⁶ cm/s
fraction unbound [2]: 0.023
IC50 [3]: 590 nM
Drug excretion [4]: Active
Drug metabolism [5]: Active
IC50 [6]: 69 nM
efflux ratio [7]: 2.4
Vd [8]: 1.14 L/kg
IC50 [9]: 71 nM
clearance [13]: 30 mL/min/kg
IC50 [14]: 162 nM
microsomal CLint [15]: 29 µL/min/mg
AUC [16]: 1.8 µM·h
IC50 [17]: 53 nM
Drug metabolism [18]: Active
solubility [19]: 27 µg/mL (≈ 87.9 µM)
solubility [20]: 6.3 µg/mL (≈ 20.5 µM)
half-life [21]: 26.4 min
Drug metabolism [22]: Active
IC50 [25]: 19 nM
solubility [26]: > 200 µg/mL
half-life [27]: 27 min
clearance [29]: 30 mL/min/kg
bioavailability [32]: 24%
bioavailability [34]: 24%
microsomal CLint [35]: 24 µL/min/mg
Drug excretion [36]: Active
Papp B→A [37]: 33.7 ×10⁻⁶ cm/s
IC50 [39]: 1130 nM
Vd [42]: 1.1 L/kg
SMILES: Cc1nc(N)nc(-c2c(Nc3cc[nH]n3)nc3ccccn23)n1
inhibition [10]: Active
Activity [11]: Non-toxic
inhibition [12]: Dose-dependent effect
inhibition [23]: inactive
inhibition in vivo at 60 mg/kg [24]: 82%
TGI [28]: Dose-dependent effect
inhibition [30]: inactive
inhibition [31]: inactive
inhibition [33]: Active
Activity [38]: > 20%
inhibition [40]: Active
TGI [41]: Dose-dependent effect
inhibition in vivo at 30 mg/kg [43]: 84%
